Measured values from ChEMBL document CHEMBL1250505, “Synthesis and biological property of some novel 1,3,4-oxadiazoles” (2010).

Columns and labels:
Type in all cases: functional
[1] = system: Escherichia coli; experiment: Antibacterial activity against Escherichia coli at 50 ug/ml after 24 to 48 hrs by cup-plate method; conditions: read-out: IZ
Method in brief: (§1)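 Sterile nutrient agar cooled to […] and seeded with 18-24 h sub-cultures, then poured at about 45-50 mL per dish. Wells cut with a 6 mm sterile cork borer and filled with 0.1 mL of each of two test dilutions. Plates incubated inverted at 37 °C for 24–48 h; inhibition zone diameters measured in mm. Streptomycin and procaine penicillin served as standards.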

[2] = system: Mus musculus; experiment: Analgesic activity in albino mouse assessed as paw licking latency at 100 mg/kg after 2 hrs by Eddy's hot plate method
Method in brief: (§2)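 Albino mice of either sex, fasted 24 h, 6 per group. Compounds given at 100 mg/kg; control group received 2% acacia suspension, standard group pentazocine 35 mg/kg. Hot plate held at 55 ± 1 °C. Reaction time is the time to lick a hind paw or leap off the plate, recorded at 0, 30, 60, 120 and 240 min after dosing.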

[3] = system: Bacillus subtilis; experiment: Antibacterial activity against Bacillus subtilis at 50 ug/ml after 24 to 48 hrs by cup-plate method; conditions: read-out: IZ; method in brief: as §1
[4] = system: Bacillus subtilis; experiment: Antibacterial activity against Bacillus subtilis at 100 ug/ml after 24 to 48 hrs by cup-plate method; conditions: read-out: IZ; method in brief: as §1
[5] = system: Pseudomonas aeruginosa; experiment: Antibacterial activity against Pseudomonas aeruginosa at 50 ug/ml after 24 to 48 hrs by cup-plate method; conditions: read-out: IZ; method in brief: as §1
[6] = system: Pseudomonas aeruginosa; experiment: Antibacterial activity against Pseudomonas aeruginosa at 100 ug/ml after 24 to 48 hrs by cup-plate method; conditions: read-out: IZ; method in brief: as §1
[7] = system: Mus musculus; experiment: Analgesic activity in albino mouse assessed as paw licking latency at 100 mg/kg after 0.5 hrs by Eddy's hot plate method; method in brief: as §2
[8] = system: Mus musculus; experiment: Analgesic activity in albino mouse assessed as paw licking latency at 100 mg/kg after 4 hrs by Eddy's hot plate method; method in brief: as §2
[9] = system: Mus musculus; experiment: Analgesic activity in albino mouse assessed as paw licking latency at 100 mg/kg after 1 hr by Eddy's hot plate method; method in brief: as §2
[10] = system: Staphylococcus aureus; experiment: Antibacterial activity against Staphylococcus aureus at 100 ug/ml after 24 to 48 hrs by cup-plate method; conditions: read-out: IZ; method in brief: as §1
[11] = system: Escherichia coli; experiment: Antibacterial activity against Escherichia coli at 100 ug/ml after 24 to 48 hrs by cup-plate method; conditions: read-out: IZ; method in brief: as §1
[12] = system: Staphylococcus aureus; experiment: Antibacterial activity against Staphylococcus aureus at 50 ug/ml after 24 to 48 hrs by cup-plate method; conditions: read-out: IZ; method in brief: as §1

SMILES	zone of inhibition at 50 µg/mL [1] [mm]	Time [2] [s]	zone of inhibition at 50 µg/mL [3] [mm]	zone of inhibition at 100 µg/mL [4] [mm]	zone of inhibition at 50 µg/mL [5] [mm]	zone of inhibition at 100 µg/mL [6] [mm]	Time [7] [s]	Time [8] [s]	Time [9] [s]	zone of inhibition at 100 µg/mL [10] [mm]	zone of inhibition at 100 µg/mL [11] [mm]	zone of inhibition at 50 µg/mL [12] [mm]
COc1ccccc1-c1cccc(-c2n[nH]c(=S)o2)c1	12	7.61	10	21	11	18	4.94	6.28	5.84	18	18	11
Fc1ccccc1-c1cccc(-c2n[nH]c(=S)o2)c1	15	5.38	12	19	18	21	4.99	5.04	5.24	20	19	15
S=c1[nH]nc(-c2cccc(-c3cccc(Cl)c3)c2)o1	11	5.01	13	9	9	14	4.71	5.08	4.84	11	16	10
N#CCCCSc1nnc(-c2cccc(-c3ccccc3F)c2)o1	17	4.92	12	18	16	20	4.54	4.49	4.71	16	21	11
N#CCCCSc1nnc(-c2cccc(-c3cccc(Cl)c3)c2)o1	10	5.12	8	16	12	16	4.51	4.71	4.77	15	17	10
COc1ccc(F)cc1-c1cccc(-c2n[nH]c(=S)o2)c1	8	8.41	12	19	14	19	5.22	6.35	5.74	17	20	12
COC(=O)CCCSc1nnc(-c2cccc(-c3cc(F)ccc3OC)c2)o1	15	6.01	13	18	13	19	4.75	6.01	5.11	16	18	10
COC(=O)CCCSc1nnc(-c2cccc(-c3ccccc3OC)c2)o1	7	6.58	11	15	18	21	5.01	6.21	5.21	14	16	9
COC(=O)CCCSc1nnc(-c2cccc(-c3ccccc3F)c2)o1	9	4.84	9	16	13	21	4.53	4.49	4.62	17	16	15
COC(=O)CCCSc1nnc(-c2cccc(-c3cccc(Cl)c3)c2)o1	18	6.58	11	18	6	18	4.96	5.59	5.36	16	19	10
COc1ccc(F)cc1-c1cccc(-c2nnc(SCCCCF)o2)c1	12	4.72	10	17	7	15	4.35	4.55	4.48	15	19	12
COc1ccccc1-c1cccc(-c2nnc(SCCCCF)o2)c1	12	6.17	15	20	6	15	4.9	6.01	5.01	21	16	15
FCCCCSc1nnc(-c2cccc(-c3ccccc3F)c2)o1	13	4.87	20	22	17	18	4.62	4.47	4.69	20	19	13
FCCCCSc1nnc(-c2cccc(-c3cccc(Cl)c3)c2)o1	12	8.35	15	20	15	20	5.56	6.44	5.79	12	15	5
COc1ccc(F)cc1-c1cccc(-c2nnc(SCCCC#N)o2)c1	10	4.99	7	18	15	18	4.92	4.74	4.86	13	18	7
COc1ccccc1-c1cccc(-c2nnc(SCCCC#N)o2)c1	10	6.57	17	20	9	20	5.25	5.59	5.4	18	20	12
CN[C@@H]1[C@H](O[C@H]2[C@H](O[C@H]3[C@H](O)[C@@H](O)[C@H](N=C(N)N)[C@@H](O)[C@@H]3N=C(N)N)O[C@@H](C)[C@]2(O)C=O)O[C@@H](CO)[C@H](O)[C@H]1O [STREPTOMYCIN]	21	–	–	–	21	25	–	–	–	–	25	–
